High-throughput results (PubChem BioAssay)
An excerpt weighted towards active compounds, which were near 7.2% of everything screened.
DAT uptake mod – changed hDAT dopamine uptake under cocaine IC80, either direction, primary screen, cocaine antagonist project, cell-based, LLC-PK1 hDAT, [14C]-dopamine uptake, MLSMR. Sodium-dependent dopamine transporter (Homo sapiens), Q01959. LLC-PK1 hDAT cells, [14C]-dopamine uptake with cocaine IC80; actives deviate in either direction. B-score at 10 µM. 110,000 compounds, 1.3% hits. AID 449768, 2010;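 active = Z score or B-score, a plate-position-corrected score, falls beyond the plate's 99.7% confidence bounds, in either direction; inactive = both scores lie inside the 99.7% bounds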;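 also: scored against the spread of the other compound wells on the same plate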
BAP1 inh – inhibitors of BAP1 deubiquitinase, primary screen, biochemical, Ub-AMC fluorescence, kinetic. Ubiquitin carboxyl-terminal hydrolase BAP1 (Homo sapiens), Q92560. recombinant BAP1, Ub-AMC hydrolysis fluorescence kinetic; stronger effect = lower value. calls only at 20 µM. 72,000 compounds, 0.48% hits;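 active = activity remaining at or below 50% of control, provided the compound also passes the data quality filters; inactive = the rest, including low values that fail the filters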;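 also: 100% = DMSO wells rate and 0% = substrate alone blank rate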
M1 antagonist – antagonists of rat M1 muscarinic receptor; Muscarinic acetylcholine receptor M1 (Rattus norvegicus), P08482; CHO-M1 cells, Fluo-4 calcium, ACh EC80 antagonist mode; stronger effect = lower value; B-score at 10 µM; 64,000 compounds, 3.4% hits;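 active = calcium fluorescence response, raw or row-and-column corrected B-score, differing from the plate sample mean either way at a set confidence level, mostly lower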
HEK293 NFkB inh – inhibitors of PMA/ionomycin-induced NF-kB reporter, primary screen, antigen receptor NF-kB inhibitor project, cell-based, HEK-293 luciferase reporter, luminescence. HEK-293 NF-kB luciferase reporter. inhibition, % at 3 µM. 62,000 compounds, 0.21% hits. AID 465, 2006;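 active = inhibition above the mean of all tested compounds plus 3 SD, cut at about 40% in these data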;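 also: 0% = stimulated DMSO wells and 100% = 10 µM reference inhibitor 5653914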
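Reagent: PMA plus ionomycin mix as NF-kB-activating stimulus. Assay system: NF-kB luciferase reporter HEK-293 cells. Technique: luminescence from luciferase substrate reagent. Incubation: 1 h compound pre-incubation, 16 h PMA/ionomycin at 37 °C. Benchmarks: DMSO only as uninhibited control, 10 µM reference inhibitor as full inhibition. Repeats: tested once.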
M1 ag – M1 muscarinic receptor agonists, primary screen, CHO-M1 cells, Fluo-4 calcium, agonist mode; Fluo-4 calcium fluorescence; stronger effect = higher value; AID 626, 2007; B-score at 10 µM; 64,000 compounds, 3% hits; Muscarinic acetylcholine receptor M1;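 active = fluorescence rise, raw or as B-score row- and column-corrected plate score, outside the 99.7% band of its plate's samples, either direction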
D1 allo mod – D1 CRE-luciferase signal change, two-sided – cell-based, HEK293 D1, dopamine EC30, D1 allosteric modulator project, primary screen; D(1A) dopamine receptor (Homo sapiens), P21728; dopamine EC30 potentiation; actives deviate in either direction; B-score at 10 µM; 58,000 compounds, 5.9% hits; AID 641, 2007;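 active = luminescence count or its row- and column-corrected plate score outside the 99.7% band of the plate's sample wells, on either side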
D1 PAM confirm – D1 receptor positive allosteric modulators, retest, confirmation, cell-based, HEK293 D1, CRE-luciferase, duplicate; shares compounds with D1 allo mod; dopamine EC30 potentiation; stronger effect = higher value; luminescence at 10 µM; 2,200 compounds, 88% hits;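 active = luminescence in either of two replicates above the same-plate mean plus 3 SD of the low-dose dopamine control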
D1 ag no DA – D1 receptor agonism without dopamine, confirmation, mechanism study for D1 allosteric modulator project, cell-based, HEK293 D1, CRE-luciferase, secondary assay 1; shares compounds with D1 allo mod; 1,900 compounds, 0.8% hits; luminescence at 10 µM; AID 646, 2007; luminescence, no dopamine; stronger effect = higher value; in the data active = luminescence above about 3900
Isoprot counter – alters isoproterenol CRE-luciferase response in HEK293 cells; HEK293 D1 CRE-luciferase, isoproterenol EC30 counter-screen; calls only at 10 µM; 2,200 compounds, 63% hits; shares compounds with D1 allo mod;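 active = luminescence in either replicate above plate mean of wells with a partly effective reference agonist dose plus 3 SD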;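 also: isoproterenol raises cAMP through native beta-adrenoceptor Gs so signal bypasses D1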
Numbers without * were called inactive; i = inactive; · = no result shown; + = active, no number.

SMILES	DAT uptake mod	BAP1 inh	M1 antagonist	HEK293 NFkB inh	M1 ag	D1 allo mod	D1 PAM confirm	D1 ag no DA	Isoprot counter
c1coc(CNc2nc3ccccc3n2CCN2CCOCC2)c1	0.024	i	-0.18	17	0.076	-0.71	·	·	·
CCCCc1nc(NCCN2CCOCC2)c(C#N)c2c1COC(C)(C)C2	2.6*	i	0.1	·	-2.6	5.8*	11452*	1780	+
CCOc1cc(C(=O)NCCOC)ccc1OC	-0.87	i	-0.15	4	0.05	4.8*	7216*	1968	i
COc1ccc(CCN(C)C(=O)CSc2nccn2C)cc1OC	-0.63	i	0.65	8	-0.43	4.5*	9340*	·	i
Cc1ccccc1Nc1nc(N)nc(CSc2nnc(-c3ccccc3)n2C)n1	1.6	·	·	·	·	·	·	·	·
Cc1cccc(-c2nnc3sc(-c4ccccc4)nn23)c1	0.37	i	-0.35	-13	-0.92	7.6*	15580*	1692	+
O=S(=O)(NCCc1ccccc1)c1cccc2nsnc12	-0.084	·	·	·	·	·	·	·	·
N#CC1=C(N)NC(SCC(=O)Nc2ccc(Br)cc2)=C(C#N)C12CCCCC2	-1.8	·	·	·	·	·	·	·	·
COC(=O)CSc1nnc(-c2cccs2)n1-c1ccc(Cl)cc1	0.73	i	0.0092	-2	0.64	2.8*	9056*	·	+
COc1ccccc1C(=O)N/C(=C\c1ccc(Br)cc1)C(=O)NCCO	0.3	·	·	·	·	·	·	·	·
c1ccc(N(c2ccccc2)c2nc(N3CCOCC3)nc(N3CCOCC3)n2)cc1	·	i	0.84	14	0.45	1.8	·	·	·
COc1ccc(Cc2cnc(NC(=O)COc3cccc(C(F)(F)F)c3)s2)cc1	·	i	·	·	·	·	·	·	·
N#Cc1cccc(-c2nnc(SCc3ccccc3C#N)o2)c1	1.1	i	·	-2	·	2.7*	5456	1604	+
O=C1CC(N(CCc2ccccc2)C(=O)c2cccc(F)c2)C(=O)N1c1ccc(Cl)cc1 (centres undefined)	·	i	·	·	·	·	·	·	·
O=C(Cc1cccs1)Nc1ccc(NC(=O)c2ccco2)cc1	-0.0057	i	-0.084	8	-0.33	-0.92	·	·	·
CC(C)n1c(SCC(=O)N2CCCC2)nc2c1c(=O)n(C)c(=O)n2C	-0.016	i	0.42	10	0.51	6.4*	13032*	1508	i
CC(C)C(NS(=O)(=O)c1ccc2c3c(cccc13)C(=O)N2)C(=O)O (centres undefined)	0.029	i	-0.076	8	0.15	7*	5048	·	i
C=CCn1c(SCc2nc3c(c(=O)[nH]c(=O)n3CCCC)n2CCC)nnc1-c1ccccc1	1.4	i	-0.23	16	1.3	3.8*	9252*	1692	i
O=C(NCCCNC(=O)c1cccs1)c1cccs1	-0.42	i	-0.42	12	-1.2	-0.2	·	·	·
CNc1nc(Nc2ccc(C(C)=O)cc2)nc(OC(C(F)(F)F)C(F)(F)F)n1	-5.9*	·	0.18	·	-0.04	21*	17924*	1544	+
Cc1cc(C)n(-c2ccc(C(=O)OCn3nnc4ccccc4c3=O)cc2)n1	-0.099	i	-0.076	17	0.51	·	·	·	·
